This is a sample that favours compounds with a hit; in the whole collection about 3% have one here.
HIF act: HIF pathway transcriptional activators, primary screen, cell-based, U2OS HRE-luciferase, luminescence; U2OS HRE-luciferase reporter; normalized: DMSO 0%, desferrioxamine 100%; activation, % at 7.5 µM (by protocol); actives 0.32% (n = 300,000); AID 1910, 2009;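 active = mean activation of at least 10% of the iron chelator positive control signal, with at least half of replicates also reaching 10%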
T cruzi repl: inhibitors of intracellular T. cruzi growth, primary screen, luminescence, NIH3T3 host cells; T. cruzi beta-gal in NIH3T3, 90 h; inhibition, % (concentration not given with the values); actives 1.4% (n = 300,000); AID 1885, 2009;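 active = mean inhibition across valid replicates above about 55%, limit read from the data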;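 note: signal also drops with host cell toxicity which is not excluded here; higher percent means less beta-gal luminescence so fewer parasites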
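System: mouse NIH/3T3 fibroblasts infected with β-gal-expressing T. cruzi Tulahuen C4 / Input: NIH/3T3 cells, 5,000 per well / Buffer or medium: Low-serum DMEM with 2% FBS / Probe or stimulus: 5000 reporter trypomastigotes per well / Schedule: ≥90 h infection period, 3 h prior cell attachment / Measured by: GalScreen luminescence, 60 min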
V-ATPase pHluor: regulators of yeast V-ATPase proton pumping, primary screen, pHLuorin cytosolic pH fluorescence; S. cerevisiae; response, % at 10 µM; actives 0.37% (n = 350,000); in the data active = response mostly above about 7.3%, no sharp cut-off; inactive = mostly below about 5.4%; note: actives read high
AI-2 QS mod: Vibrio harveyi AI-2 quorum sensing modulators, primary screen, JMH597 strain, luminescence/OD600 ratio; Vibrio harveyi JMH597 AI-2 luminescence/OD600 ratio, 9 h; active compounds read low; strain lacks LuxN and CqsS sensors; 0 = neutral-control median; activity change, % at 7.5 µM; actives 0.4% (n = 300,000); in the data active = activity change below about -75%, passing the limit was not always enough;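 note: luminescence divided by OD600 gain over 9 h not by final OD600 alone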
CR mimetic SO: reduction of superoxide in aged yeast, primary screen, HTS; S. cerevisiae aged cells, superoxide DHE fluorescence; active compounds read low; superoxide response (% of plate mean), % at 10 µM; actives 0.18% (n = 330,000);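 active = superoxide response under a set limit, about three screen SD below normal, cut at about 65% in these data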;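 note: yeast aged for seven days with compound at 30 °C before DHE staining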
CendR NRP1 mod: modulators of CendR peptide binding to NRP-1, primary screen, biochemical, fluorescence polarization, uHTS. inhibition, % at 25 µM. FAM-RPARPAR peptide binding to NRP-1. actives 0.85% (n = 360,000). Neuropilin-1 (Homo sapiens), O14786;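 active = inhibition or corrected inhibition above about 18%, plus a signal ratio from 0.5 to 1.5, limit read from the data, passing the limit was not always enough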
Target sequence (O14786 whole entry, looked up): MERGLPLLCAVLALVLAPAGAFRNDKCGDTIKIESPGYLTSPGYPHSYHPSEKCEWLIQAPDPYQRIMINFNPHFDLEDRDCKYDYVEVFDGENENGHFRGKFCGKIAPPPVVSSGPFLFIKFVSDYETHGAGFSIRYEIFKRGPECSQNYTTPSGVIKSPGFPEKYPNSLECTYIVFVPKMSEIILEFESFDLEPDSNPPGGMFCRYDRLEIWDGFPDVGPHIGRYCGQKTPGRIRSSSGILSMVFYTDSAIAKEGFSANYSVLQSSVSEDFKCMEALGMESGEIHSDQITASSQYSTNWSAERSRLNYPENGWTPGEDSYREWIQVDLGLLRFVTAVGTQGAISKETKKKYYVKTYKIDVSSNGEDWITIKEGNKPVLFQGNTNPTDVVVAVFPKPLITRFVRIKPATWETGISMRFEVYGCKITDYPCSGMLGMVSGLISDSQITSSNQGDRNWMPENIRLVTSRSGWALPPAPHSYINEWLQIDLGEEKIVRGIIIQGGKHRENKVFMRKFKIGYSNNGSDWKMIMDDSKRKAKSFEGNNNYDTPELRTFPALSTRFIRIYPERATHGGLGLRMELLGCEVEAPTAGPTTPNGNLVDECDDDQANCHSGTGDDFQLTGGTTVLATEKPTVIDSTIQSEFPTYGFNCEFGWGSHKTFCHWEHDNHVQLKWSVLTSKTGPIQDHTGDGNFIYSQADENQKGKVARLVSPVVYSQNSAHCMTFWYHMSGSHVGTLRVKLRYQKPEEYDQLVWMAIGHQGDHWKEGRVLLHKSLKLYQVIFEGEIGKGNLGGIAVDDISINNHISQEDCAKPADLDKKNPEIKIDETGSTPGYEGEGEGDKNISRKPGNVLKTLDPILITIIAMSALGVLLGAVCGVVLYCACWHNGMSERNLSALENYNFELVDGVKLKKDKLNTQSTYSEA
Hits are given with their value.

`C[C@H](CO)N1C[C@H](C)[C@@H](CN(C)C(=O)Nc2cc(F)ccc2F)Oc2ncc(-c3cccc(F)c3)cc2C1=O` gave V-ATPase pHluor inactive and CendR NRP1 mod inactive.
Screening Cc1cccc(CCN2C(Nc3ccccc3)=NC[C@@H]2C)c1 returned V-ATPase pHluor inactive, CR mimetic SO inactive and CendR NRP1 mod inactive.
Screening Clc1ccc(CSc2nc3ccncc3[nH]2)cc1 returned HIF act inactive, T cruzi repl inactive, V-ATPase pHluor inactive, AI-2 QS mod inconclusive, CR mimetic SO inactive and CendR NRP1 mod inactive.
Screening O=C(c1cccs1)N(Cc1ccc(Cl)cc1)C1CCS(=O)(=O)C1 (centres undefined) returned HIF act inactive, T cruzi repl inactive, V-ATPase pHluor inactive, AI-2 QS mod inactive, CR mimetic SO inactive and CendR NRP1 mod inactive.
CCCn1c(NC(=S)Nc2ccccc2)nc2ccccc21 was read as HIF act inactive, T cruzi repl inactive, V-ATPase pHluor inactive, AI-2 QS mod inactive, CR mimetic SO inactive and CendR NRP1 mod inactive.
Screening O=S(=O)(/N=C(\c1ccccc1)N1CCOCC1)c1cccs1 returned HIF act inactive, T cruzi repl inactive, V-ATPase pHluor inactive, AI-2 QS mod inactive, CR mimetic SO inactive and CendR NRP1 mod 27.
CCOC(=O)N1CCN(C(=O)C(=O)Nc2ccc3nc4n(c(=O)c3c2)CCCCC4)CC1 was read as HIF act inactive, T cruzi repl inactive, V-ATPase pHluor inactive, AI-2 QS mod inactive, CR mimetic SO inactive and CendR NRP1 mod inactive.
O=C(CNS(=O)(=O)c1ccc(F)cc1)N1CCOCC1 was read as HIF act inactive, T cruzi repl inactive, V-ATPase pHluor inactive, AI-2 QS mod inactive, CR mimetic SO inactive and CendR NRP1 mod inactive.
`CCOC(=O)[C@]12CCC=C1N(Cc1ccc3c(c1)OCO3)C(=O)[C@H](CC(=O)N1CCCC1)C2` gave CendR NRP1 mod inactive.
For CC1CN(C(=O)c2ccccc2NS(=O)(=O)c2ccc(Cl)cc2)CC(C)O1 (centres undefined) the results were V-ATPase pHluor inactive, CR mimetic SO inactive and CendR NRP1 mod 19.
Cc1ccc(CNc2ccc(N3CCOCC3)cc2)cc1 was read as HIF act inactive, T cruzi repl inactive, V-ATPase pHluor 11, CR mimetic SO inactive and CendR NRP1 mod inactive.
`CN(CCOc1ccc(Cl)cc1)c1ccc(S(=O)(=O)N2CCCCC2)cn1` gave V-ATPase pHluor inactive, CR mimetic SO inactive and CendR NRP1 mod 18.7.
O=[N+]([O-])c1ccc(-n2nnnc2-c2ccccc2)c([N+](=O)[O-])c1 was read as HIF act inactive, T cruzi repl 62, V-ATPase pHluor inactive, AI-2 QS mod inactive, CR mimetic SO inactive and CendR NRP1 mod inactive.
For COc1ccc(S(=O)(=O)N2CCCCC2)cc1NC(=O)Cc1c[nH]c2ccccc12 the results were HIF act inactive, T cruzi repl inactive, V-ATPase pHluor inactive, AI-2 QS mod inactive, CR mimetic SO inactive and CendR NRP1 mod inactive.
`[O-][n+]1cccc2cccc(O)c21` gave V-ATPase pHluor inactive and CendR NRP1 mod inactive.
`COc1ccc(/C=C/c2nc(N)nc(-c3ccccc3O)n2)cc1OC` gave HIF act inactive, T cruzi repl 67, V-ATPase pHluor inactive, AI-2 QS mod inactive, CR mimetic SO inactive and CendR NRP1 mod inactive.
`O=[N+]([O-])c1c(Nc2ccccc2O)cc(Cl)c2nonc12` gave HIF act inactive, T cruzi repl 59, V-ATPase pHluor inactive, AI-2 QS mod inconclusive, CR mimetic SO inactive and CendR NRP1 mod inactive.
O=C(Nc1cccc(NC(=O)c2ccc(-c3ccc(Br)cc3)o2)c1)c1ccco1 was read as HIF act inactive, T cruzi repl 58, V-ATPase pHluor inactive, AI-2 QS mod inactive, CR mimetic SO inactive and CendR NRP1 mod inactive.
`COc1ccc(N/C(N)=N/c2nc(C)cc(C)n2)c(OC)c1` gave HIF act inactive, T cruzi repl inactive, V-ATPase pHluor inactive, AI-2 QS mod inactive, CR mimetic SO inactive and CendR NRP1 mod 30.
For O=C(N/N=C/c1ccc(-c2ccccc2[N+](=O)[O-])o1)c1cncc(Br)c1 the results were HIF act inactive, T cruzi repl inactive, V-ATPase pHluor inactive, AI-2 QS mod inactive, CR mimetic SO inactive and CendR NRP1 mod inactive.
`CCOC(=O)c1c(NC(=O)c2cccs2)sc2c1CCC2` gave HIF act inactive, T cruzi repl inactive, V-ATPase pHluor inactive, AI-2 QS mod inactive, CR mimetic SO inactive and CendR NRP1 mod inactive.
For CNC(=O)C(=O)NCC1OCCCN1S(=O)(=O)c1ccc(F)cc1C (centres undefined) the results were HIF act inactive, T cruzi repl inactive, V-ATPase pHluor inactive, AI-2 QS mod inactive, CR mimetic SO inactive and CendR NRP1 mod 27.
COc1ccccc1C1NC=C([N+](=O)[O-])C=C1[N+](=O)[O-] (centres undefined) was read as HIF act inactive, T cruzi repl 77.5, V-ATPase pHluor inactive, AI-2 QS mod inactive, CR mimetic SO inactive and CendR NRP1 mod inactive.
CCOC(=O)Cn1c(O)c(N=NC(=O)OC)c2ccccc21 was read as HIF act inactive, T cruzi repl inactive, V-ATPase pHluor inactive, AI-2 QS mod inactive, CR mimetic SO inactive and CendR NRP1 mod inactive.
Screening Cc1ccc(S(=O)(=O)N2CCC[C@H]2C(=O)NC2=NCCS2)cc1 returned V-ATPase pHluor inactive and CendR NRP1 mod 24.
`CCn1c(=O)cc(SCC(=O)N2CCN(C(=O)c3ccco3)CC2)c2ccccc21` gave HIF act inactive, T cruzi repl inactive, V-ATPase pHluor inactive, AI-2 QS mod inactive, CR mimetic SO inactive and CendR NRP1 mod inactive.
`CC1(C(=O)NS(=O)(=O)c2ccccc2)CCN1C(=O)COc1ccc(Cl)cc1` (centres undefined) gave CendR NRP1 mod inactive.
